Experiments:
Pseudomonas aeruginosa [1] = assay: Antimicrobial activity against Pseudomonas aeruginosa OC 4354 infected in immunocompromized SKH1 mouse assessed as lesion volume at 25 mg/kg/day, sc measured after 48 hrs postinfection (reference value: 2195 mm3); type: functional; conditions: route subcutaneous
Pseudomonas aeruginosa [2] = assay: Antimicrobial activity against Pseudomonas aeruginosa OC 4351 assessed as inhibition of growth by broth microdilution method; type: functional
Zone of skin = assay: fCmax in Staphylococcus aureus infected immunocompetent SKH1 mouse skin at 50 mg/kg, sc; type: ADME, organism-based; set-up: dose 50 mg/kg, route subcutaneous; conditions: in vivo
In short: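 Female SKH1 hairless mice, immunocompetent or cyclophosphamide-neutropenic, infected s.c. with MRSA OC 8525 or P. aeruginosa OC 4354 on the Cytodex beads (left flank), sterile beads on the right. Single dose 24 h later: s.c. at the nape, or linezolid 50 mg/kg oral. Plasma and skin (DMSO homogenate) sampled over time, HPLC with diode array.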

Staphylococcus aureus = assay: Antimicrobial activity against methicillin-susceptible Staphylococcus aureus Smith OC 4172 infected in SKH1 mouse assessed as log change in bacterial colony forming unit per gram of skin tissue at 1.6 mg/kg/day, sc (reference value: 1.6 deltalog CFU); type: functional; conditions: route subcutaneous

For `Nc1nc(/C(=N/O)C(=O)N[C@@H]2C(=O)N3C(C(=O)O)=C(/C=C4\CCN([C@@H]5CCNC5)C4=O)CS[C@H]23)ns1` [CEFTOBIPROLE], which Activity (Pseudomonas aeruginosa [1]) is on record?
Its Activity is 580 mm3.

And the MIC (Pseudomonas aeruginosa [2])?
Its MIC is 4 µg/mL.

What about the fCmax (Zone of skin) of the same molecule?
Its fCmax is 13 µg/g.

And the deltalog10CFU (Staphylococcus aureus)?
Its deltalog10CFU is -1.
